Screening data (PubChem)
AF4-AF9 inh = inhibitors of human MLL-AF4/AF9 interaction | P42568 | inhibition, % at 10 µM | actives 0.47% (n = 350,000) | AlphaScreen, biotin-AF4 peptide binding to FLAG-AF9;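 active means every replicate reaching a set inhibition limit, whatever the replicate mean, cut at about 25% in these data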;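 further: 0% = plate neutral control median and 100% = total signal loss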
FN deposition inh = fibronectin deposition inhibition | actives 0.086% (n = 350,000) | inhibition, % at 12.6 µM | AH1F fibroblasts, Alexa488-fibronectin deposition fluorescence, overnight;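 active means mean inhibition across replicates of 30% or more, regardless of how many single replicates reach that level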;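 further: positive control wells lacked labelled fibronectin entirely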
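Material: AH1F fibroblast monolayer depositing Alexa488-labelled fibronectin into matrix / Amount: 10000 AH1F cells per well / Signal: fluorescence 485/525 nm / Medium: DMEM, 2% serum / Compound: single dose, pinned / Incubation: 1 h cell adhesion before compound, then overnight fibronectin incubation / Reagent: Alexa488-FN, 24 nM final / Read-out: inhibition of fibronectin deposition signal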
Glyco luc inh = N-linked glycosylation inhibition. AID 588692. actives 0.23% (n = 360,000). reporter increase, % at 12.5 µM. D54 ERlucT glycosylation luciferase reporter, 24 h; percent of 100 nM tunicamycin response;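 active means mean luciferase reporter signal, scaled so untreated is 0 and the glycosylation-blocking control 100, at or above a set limit in every replicate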;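 further: luciferase carries N-glycosylation sites so blocking glycosylation raises the light; 0% = median of neutral control wells and 100% = median of 100 nM tunicamycin wells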
NSD2 HMT inh = NSD2 (human) methyltransferase inhibition. NSD2 peptide methylation, AlphaScreen, 120 min. inhibition, % at 12.5 µM. actives 0.54% (n = 310,000). AID 743445; in the data active means inhibition above about 50%
RAD54 branch = RAD54 (human) branch migration inhibition. actives 0.14% (n = 360,000). inhibition, % at 10.4 µM. RAD54 Holliday junction branch migration, FAM/BHQ fluorescence. AID 602329. Q92698;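 active means mean normalized replicate activity at least 40 and at least half of replicates scoring 40 or more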;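 further: 0% = median of neutral control wells and 100% = median of positive control wells; inhibitors cause a drop in the FAM fluorescence signal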
RAD52 anneal inh = blocks human RAD52 DNA annealing; actives 0.46% (n = 360,000); P43351; inhibition, % at 18.7 µM; AID 651710; recombinant RAD52 DNA annealing, FRET fluorescence;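 active means every replicate showing at least 50% inhibition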
Target sequence (P43351 whole entry, looked up): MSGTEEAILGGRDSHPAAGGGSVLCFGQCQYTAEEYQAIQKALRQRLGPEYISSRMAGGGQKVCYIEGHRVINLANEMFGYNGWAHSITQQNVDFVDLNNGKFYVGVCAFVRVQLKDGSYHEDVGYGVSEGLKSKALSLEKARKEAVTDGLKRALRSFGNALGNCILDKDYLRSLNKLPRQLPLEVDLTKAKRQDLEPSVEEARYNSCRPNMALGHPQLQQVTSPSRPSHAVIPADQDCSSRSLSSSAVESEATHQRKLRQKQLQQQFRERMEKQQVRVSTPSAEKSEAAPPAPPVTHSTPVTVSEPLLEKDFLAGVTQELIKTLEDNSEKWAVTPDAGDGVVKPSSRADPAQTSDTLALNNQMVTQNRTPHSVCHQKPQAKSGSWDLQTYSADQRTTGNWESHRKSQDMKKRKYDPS
The depositor's hits bear a star; ? = inconclusive; / = no result shown; ! = a repeat was not active. A selection: hits, their analogues and other compounds. The true share with any hit is near 1.2%.

SMILES | AF4-AF9 inh | FN deposition inh | Glyco luc inh | NSD2 HMT inh | RAD54 branch | RAD52 anneal inh
O=C(NCCc1ccccc1)c1cc(-c2ccco2)on1 | 3 | / | 48* | 2 | 3 | -8
Cc1ccc2nc(SCC(=O)Nc3ccccc3N3CCOCC3)c(C#N)cc2c1 | / | / | 12 | 6 | 5 | /
COCC(=O)OC/C(O)=C(\C#N)c1nc2ccccc2[nH]1 | 8 | 9 | 32* | 2 | -5 | -13
COc1cc(C(CCN2CCCC(C)C2)c2c(OC)cc(OC)c3c(-c4ccccc4)cc(=O)oc23)cc(OC)c1OC (centres undefined) | / | / | -4 | / | -2 | 45
CCN1CCN(c2cc(C)c3cc(NC(=O)c4ccc(OC)c(OC)c4)ccc3n2)CC1 | 7 | 13 | 8 | / | 58* | 8
COc1ccc2c3c([nH]c2c1)[C@@H](CO)N(CC1CC1)CC31CCN(C(=O)NC2CCCC2)CC1 | -6 | / | / | / | / | -30
O=C(Nc1cc(Sc2nc3ccccc3s2)cc([N+](=O)[O-])c1)c1ccccc1F | / | 15* | -4 | / | -3 | /
CC(C)C(=O)Nc1ccc2c(c1)C(=O)N(C)[C@@H]1CC[C@H](CC(=O)NC3CCCC3)O[C@@H]1CO2 | 0 | -11 | / | / | / | /
COCCNC(=O)c1cc2c(=O)n(C)c3ccccc3c2n1C | -2 | -1 | 3 | / | -5 | -13
C[C@@H]1CN([C@H](C)CO)S(=O)(=O)c2ccc(C#Cc3cccc(F)c3)cc2O[C@@H]1CN(C)CC1CC1 | 3 | -5 | / | / | 3 | 59*
CCOc1ccc(C(=O)C(CN2CCOCC2)c2ccccc2)cc1 (centres undefined) | / | 20 | 10 | 4 | -14 | /
CCCN1[C@@H]2c3ccc(-c4ccc(OC)cc4)c(=O)n3C[C@H]1[C@H](CO)[C@H]2C(=O)NCC | -4 | / | / | / | / | -25
COc1ccc(S(=O)(=O)N2CCC3(CC2)CN(C(=O)CN(C)C)[C@@H](CO)c2c3c3ccc(OC)cc3n2C)cc1 | 35* | / | / | / | / | 47
C[C@H](CO)N1C[C@H](C)[C@@H](CN(C)CC2CCCCC2)Oc2ccc(NS(=O)(=O)c3ccc(F)cc3)cc2CC1=O | 1 | / | / | / | -1 | -1
COc1ccc(S(=O)(=O)Nc2ccc3c(c2)[C@@H]2C[C@@H](CC(=O)NCC4CC4)O[C@H](CO)[C@@H]2O3)cc1 | 0 | / | / | / | 2 | -8
C=CCn1c(SC(F)F)nc2scc(-c3ccco3)c2c1=O | -4 | 37* | 0 | / | -3 | -35
O=C(Nc1ccccc1F)N1C[C@@H]2[C@H](c3ccccc31)[C@H](CO)N2C(=O)C1CC1 | 0 | 30* | / | / | 4 | -15
CCn1c(Cl)c(C=O)s/c1=N\S(=O)(=O)c1ccccc1 | / | 50* | -6 | / | -12 | -104
COc1ccccc1N(CC(=O)N(CC(C)C)CC(C)C)S(=O)(=O)c1cccs1 | -1 | 32* | -1 | 1 | -7 | -4
COc1cc(OC)c(C(=O)C=Cc2ccc(OC)c(OC)c2)c(OC)c1 | 8 | -8 | -4 | 2 | -3 | -10
OC1CCCN(Cc2cccc3ccccc23)C1 (centres undefined) | / | -5 | -2 | 1 | -1 | /
CCN(c1ccccc1)S(=O)(=O)c1ccc(C(=O)NC2CCN(Cc3ccccc3)CC2)cc1 | / | / | 48* | 1 | / | /
Nc1c(N(Cc2ccccc2)C(=O)COc2ccc([N+](=O)[O-])cc2)c(=O)[nH]c(=O)n1Cc1ccccc1 | -4 | -6 | 123* | -1 | 7 | -16
C[C@@H]1CCCCO[C@@H](CN(C)CC2CCCCC2)[C@H](C)CN([C@@H](C)CO)C(=O)c2cc(NC(=O)c3ccncc3)ccc2O1 | -4 | / | / | / | 15 | 8
COc1ccc(N2CCN(Cc3cc4c(cc3Br)OCCO4)CC2)cc1 | 27* | 6 | -2 | 8 | 1 | -5
SMILES | AF4-AF9 inh | FN deposition inh | Glyco luc inh | NSD2 HMT inh | RAD54 branch | RAD52 anneal inh
Cc1cccc(S(=O)(=O)N2CCCCN3[C@@H](CO)[C@@H](c4ccc(-c5ccccc5)cc4)[C@@H]3C2)c1 | -4 | / | / | / | 5 | 64*
O=C(Cc1cccc2ccccc12)Nc1ccccc1O | / | / | / | -2 | / | /
COC(=O)c1cc(OC)c(OC)cc1NC(=S)NC(=O)c1ccco1 | 0 | -5 | 40* | -4 | 6 | -6
CC(/C=N/NC(=O)c1cc(-c2ccc(C)s2)[nH]n1)=C\c1ccccc1 | 0 | 12 | 27* | 4 | / | -6
COc1cccc(C#Cc2cnc3c(c2)C(=O)N([C@H](C)CO)C[C@H](C)[C@@H](CN(C)C(=O)C2CCOCC2)O3)c1 | 0 | / | / | / | 2 | -20
Cc1ccnc(NC(=O)CCCOc2cc(=O)n(C)c3ccccc23)c1 | -1 | -9 | 26*! | / | 4 | -5
C[C@@H]1CN([C@@H](C)CO)C(=O)c2cccc(NS(=O)(=O)c3ccc(F)cc3)c2O[C@@H]1CN(C)S(=O)(=O)c1ccc(Cl)cc1 | 0 | / | / | / | -3 | -68
O=C(CCNS(=O)(=O)c1cccc2nsnc12)NC1CCCc2ccccc21 (centres undefined) | / | 1 | 1 | 2 | -1 | /
C[C@@H]1CN([C@H](C)CO)C(=O)c2cc(C#Cc3ccccc3F)cnc2O[C@H]1CN(C)C(=O)C1CCC1 | 1 | / | / | / | -2 | 4
CN(C)c1ccc(-c2ccnc3c2CC(C)(C(=O)NCC2CC2)O3)cc1 (centres undefined) | 6 | 35* | 0 | 9 | 0 | -12
COc1ccc2c3c(n(C)c2c1)[C@@H](CO)N(Cc1ccc(F)cc1)CC31CCN(CC2CC2)CC1 | ? | / | / | / | / | 1
CCC(=O)N1C[C@@H](C)[C@@H](OC)CN(C)C(=O)c2ccc(NC(=O)Nc3ccc(Cl)cc3)cc2OC[C@@H]1C | 5 | -7 | / | / | -1 | -7
CN1CCC(=O)N([C@H](CN=[N+]=[N-])Cc2ccccc2)CC1 | 43* | -6 | -1 | / | -15 | -3
CC(=O)Nc1ccc2c(c1)CC(=O)N(C)C[C@H](C)[C@@H](CN(C)C(=O)NC(C)C)O2 | / | 2 | / | / | / | /
O=C(NCc1ccco1)c1ccc(CS(=O)(=O)c2ccc(Cl)cc2)o1 | / | / | / | -1 | / | /
COc1cc(C(CCN2CCCCC2)c2c(OC)cc(OC)c3c(-c4ccccc4)cc(=O)oc23)cc(OC)c1OC (centres undefined) | ? | 30* | -4 | / | 0 | 23
COc1cc(/C=C/C(=O)c2ccc([N+](=O)[O-])o2)ccc1O | 3 | -8 | -15 | / | -5 | -9
Cn1cccc1/C=N/NC(=O)c1cc(-c2cccs2)nc2ccccc12 | 32* | -7 | 12 | 0 | / | -7
Cn1cnc(S(=O)(=O)N2CCN(c3ccc(Cl)cc3)CC2)c1 | 2 | 5 | -1 | -3 | 14 | -2
C/C(=N\NC(=O)CSCc1ccccc1Cl)c1cc(O)ccc1O | 25* | 2 | -6 | 12 | / | -9
